≈ marks a conversion by molar mass, not a printed value. Calls of active or inactive are those of the source. The rule behind the calls is not given here.
Tests used:
[1] = Acute toxicity in ip dosed ICR mouse assessed as lethality administered daily for 7 days; format: organism-based; settings: in vivo
How it was run: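 Intraperitoneal dosing of ICR mice once daily for 7 days, with top doses up to 600 or 1000 mg/kg depending on the compound. Lethality was recorded and expressed as an LD50 (mg/kg).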

[2] = target: T1, Inhibitor of nuclear factor kappa-B kinase subunit beta (Homo sapiens) (UniProt O14920); test: Inhibition of IKKbeta (unknown origin) transfected in HEK293 cells assessed as mitigation of TNFalpha-induced increase in ratio of nuclear to cytosolic p65 at 200 to 1000 nM administered 6 hrs after TNFalpha stimulation measured for 24 hrs by Western blot method; format: cell-based
T1 sequence (whole entry): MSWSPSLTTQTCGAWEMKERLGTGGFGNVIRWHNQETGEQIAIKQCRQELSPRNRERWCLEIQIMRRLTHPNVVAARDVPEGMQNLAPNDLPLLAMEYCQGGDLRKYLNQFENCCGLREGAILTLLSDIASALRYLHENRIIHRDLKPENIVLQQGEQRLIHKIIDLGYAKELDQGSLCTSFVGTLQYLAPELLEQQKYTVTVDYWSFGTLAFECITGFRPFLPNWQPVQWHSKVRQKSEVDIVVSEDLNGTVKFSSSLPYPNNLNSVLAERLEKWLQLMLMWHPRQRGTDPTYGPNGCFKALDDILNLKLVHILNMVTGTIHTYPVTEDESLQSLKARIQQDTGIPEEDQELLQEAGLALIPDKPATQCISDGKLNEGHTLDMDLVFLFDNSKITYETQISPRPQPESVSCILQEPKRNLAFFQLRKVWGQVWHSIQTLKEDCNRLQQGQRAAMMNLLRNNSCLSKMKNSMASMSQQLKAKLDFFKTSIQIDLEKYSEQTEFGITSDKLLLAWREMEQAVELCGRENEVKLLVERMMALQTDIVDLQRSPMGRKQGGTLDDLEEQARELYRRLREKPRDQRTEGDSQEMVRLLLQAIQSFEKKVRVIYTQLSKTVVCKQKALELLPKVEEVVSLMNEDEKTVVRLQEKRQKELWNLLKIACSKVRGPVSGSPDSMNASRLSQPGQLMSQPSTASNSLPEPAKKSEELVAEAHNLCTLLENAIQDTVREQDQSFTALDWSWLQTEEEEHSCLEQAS
How it was run: (§1)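 HEK293 cells pretreated with TNF-α (10 ng/mL) for 6 h, then given compound at 200 or 1000 nM for 24 h, in triplicate; nuclear and cytosolic p65, iNOS and COX2 protein by western blot; mean ± SD from three experiments.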

[3] = AUC (0 to t) in Sprague-Dawley rat at 10 mg/kg, iv measured up to 24 hrs by LC-MS/MS analysis; format: ADME, organism-based; design: dose 10 mg/kg, time < 24 hr, route intravenous; settings: in vivo
How it was run: (§2)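 Rats dosed intravenously at 10 mg/kg; blood drawn from suborbital vein at 0, 2, 5, 15, 30, 60 min and 1.5, 2, 4, 6, 8, 12, 24 h; plasma levels by LC-MS/MS; parameters from concentration–time profiles, mean ± SD, n = 3.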

[4] = target: T1, Inhibitor of nuclear factor kappa-B kinase subunit beta (Homo sapiens); test: Inhibition of IKKbeta (unknown origin) transfected in HEK293 cells assessed as reduction in TNFalpha-induced upregulation of iNOS protein expression at 200 to 1000 nM administered 6 hrs after TNFalpha stimulation measured for 24 hrs by Western blot method; format: cell-based; how it was run: as §1
[5] = Solubility of compound in saline at 100 uM at pH 7.4 by HPLC analysis; format: physicochemical
How it was run: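 Solubility was determined by an established HPLC method, in saline alone or in saline containing 1% 1,3-propylene glycol and 1% Tween 80.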

[6] = target: T1, Inhibitor of nuclear factor kappa-B kinase subunit beta (Homo sapiens); test: Inhibition of IKKbeta (unknown origin) transfected in HEK293 cells assessed as reduction in TNFalpha-induced upregulation of MCP1 mRNA expression at 200 to 1000 nM administered 6 hrs after TNFalpha stimulation measured for 24 hrs by quantitative RT-PCR analysis; format: cell-based
How it was run: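 HEK293 cells pretreated with TNF-α (10 ng/mL) for 6 h, then given compound at 200 or 1000 nM for 24 h, in triplicate; iNOS, COX2 and MCP-1 mRNA relative to GAPDH by quantitative RT-PCR, 2−ΔΔCt method; mean ± SD from three experiments.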

[7] = target: T1, Inhibitor of nuclear factor kappa-B kinase subunit beta (Homo sapiens); test: Inhibition of IKKbeta (unknown origin) transfected in HEK293 cells assessed as reduction in TNFalpha-induced upregulation of COX2 protein expression at 200 to 1000 nM administered 6 hrs after TNFalpha stimulation measured for 24 hrs by Western blot method; format: cell-based; how it was run: as §1
[8] = Clearance in Sprague-Dawley rat at 10 mg/kg, iv measured up to 24 hrs by LC-MS/MS analysis; format: ADME, organism-based; settings: in vivo; how it was run: as §2
H9c2 = test: Cytotoxicity against rat H9c2 cells assessed as reduction in cell viability after 24 hrs by MTT assay; format: cell-based; settings: H9c2, 24 h
How it was run: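 HEK293 or H9C2 cells grown in high-glucose DMEM with 10% FBS, exposed to compound for 24 h; viability by MTT, IC50 calculated.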

Mus musculus [9] = test: Renoprotective activity in db/db mouse assessed as reduction in glomerular basement thickening at 0.65 mg/kg, ip administered trice per week for 12 consecutive weeks measured at 11 weeks post dose by TEM microscopic analysis; format: functional, organism-based
How it was run: (§3)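 Male db/db mice (8 weeks old) were dosed i.p. three times weekly for 12 weeks in 5% Tween-80/0.9% saline, n = 6. Kidney tissue was fixed in 3% glutaraldehyde, cut into 80 nm ultrathin sections and examined by TEM. GBM thickness was measured at 30 random locations from three sections per kidney and averaged per mouse.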

Mus musculus [10] = test: Toxicity in db/db mouse assessed as increase in body weight at 0.65 mg/kg, ip administered thrice per week for 12 consecutive weeks measured every other day (reference value: 15%); format: organism-based; settings: in vivo
How it was run: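 Male db/db mice (8 weeks old, specific pathogen-free, normal chow and filtered water ad libitum) were randomized and dosed i.p. three times weekly for 12 consecutive weeks; vehicle was 5% Tween-80 in 0.9% saline. Body weight and food and water consumption were recorded every other day.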

[11] = Drug level in Sprague-Dawley rat heart at 20 mg/kg, ip measured at 90 mins by LC-MS/MS analysis; format: ADME, organism-based; settings: read-out: Drug uptake
How it was run: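 Rats given a single ip injection, 20 mg/kg (0.04 mmol) of CDDO-Me or 30 mg/kg (0.04 mmol) of the prodrug; heart, kidney and liver collected over time; parent compound and liberated CDDO-Me measured by LC-MS/MS.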

Mus musculus [12] = test: Anti-diabetic nephropathic activity in db/db mouse assessed as reduction in urine albumin to creatinine ratio at 0.65 mg/kg, ip administered trice per week for 12 consecutive weeks measured at 24 hrs post 11 week administration; format: functional, organism-based
How it was run: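 Male db/db mice, 8 weeks old, randomized; ip vehicle (5% Tween-80 in 0.9% saline) or drug three times weekly for 12 weeks, n = 6 per group. After 11 weeks, 24 h urine collected for volume, albumin and creatinine, with UACR calculated; blood then sampled for plasma BUN and uric acid. Mean ± SD, one-way ANOVA with Tukey test.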

Mus musculus [13] = test: Renoprotective activity in db/db mouse assessed as reduction in mesangial expansion at 0.65 mg/kg, ip administered trice per week for 12 consecutive weeks measured at 11 weeks post dose by TEM microscopic analysis; format: functional, organism-based; how it was run: as §3

Row | Compound | LD50 at 168 h [1] [mg/kg] | inhibition [2] | AUC(0-t) at 24 h [3] [ng·h/mL] | inhibition [4] | solubility at 100 µM ([5]; saline, pH 7.4) [µg/mL] | inhibition [6] | inhibition [7] | clearance [8] [mL/min/kg] | IC50 (H9c2) [µM] | Activity (Mus musculus [9]) | Activity (Mus musculus [10]) [%] | solubility ([5]; buffer, pH 7.4, 100 µM) | concentration at 1.5 h [11] [ng/g] | Activity (Mus musculus [12]) | Activity (Mus musculus [13])
1 | COC(=O)[C@@H](N)CCC(=O)Nc1ccc(COC2=C(C#N)[C@H](O)[C@]3(C)C4=CC(=O)[C@@H]5[C@@H]6CC(C)(C)CC[C@]6(C(=O)OC)CC[C@@]5(C)[C@]4(C)CC[C@H]3C2(C)C)cc1 | 886 | Active | 509 | Active | 8.9 (≈ 11.5 µM) | Active | Active | 340 | 112 |  |  |  |  |  | 
2 | COC(=O)[C@]12CCC(C)(C)C[C@H]1[C@H]1C(=O)C=C3[C@@]4(C)C=C(C#N)C(=O)C(C)(C)[C@@H]4CC[C@@]3(C)[C@]1(C)CC2 [BARDOXOLONE METHYL] | 425 | Active | 2060 | Active |  | Active | Active | 78 | 5.2 | Active | 11.3 | Insoluble | 1580 | Active | Active

Reference: ChEMBL document CHEMBL4017544 (J Med Chem, 2017)
